pEC50: −log10 of the molar value. Bridge positions count the residues as written; N and C are the ends. Square brackets hold non-standard residues; d marks the D form. Peptide text beside a SMILES is read from it. Ala(4-thiazolyl) = N[C@@H](Cc1cscn1)C(=O)O; Ala(2-furyl) = N[C@@H](Cc1ccco1)C(=O)O; Ala(cPent) = N[C@@H](CC1CCCC1)C(=O)O; 2Thi = N[C@@H](Cc1cccs1)C(=O)O; Cha = N[C@@H](CC1CCCCC1)C(=O)O; Orn = NCCC[C@H](N)C(=O)O; Dab = NCC[C@H](N)C(=O)O; Ac4c = NC1(C(=O)O)CCC1
Key:
[1] = target: Vasopressin V1a/V2 (Homo sapiens) (UniProt P30518+P37288); assay: Selectivity ratio of EC50 for human vasopressin V2 receptor to EC50 for human vasopressin V1a receptor
Vasopressin V1a/V2 (Homo sapiens), sequence (P30518 whole entry, looked up): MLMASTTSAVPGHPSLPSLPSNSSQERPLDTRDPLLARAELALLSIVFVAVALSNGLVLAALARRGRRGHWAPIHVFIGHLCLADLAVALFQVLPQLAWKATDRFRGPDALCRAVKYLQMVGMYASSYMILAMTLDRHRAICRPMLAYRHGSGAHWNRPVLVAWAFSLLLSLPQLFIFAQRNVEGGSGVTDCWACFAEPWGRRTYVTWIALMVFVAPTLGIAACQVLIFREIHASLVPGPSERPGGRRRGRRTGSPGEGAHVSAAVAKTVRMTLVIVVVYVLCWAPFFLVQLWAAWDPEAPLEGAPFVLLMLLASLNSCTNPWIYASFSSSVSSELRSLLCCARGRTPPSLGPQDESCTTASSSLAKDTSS
Vasopressin V1a/V2 (Homo sapiens), sequence (P37288 whole entry, looked up): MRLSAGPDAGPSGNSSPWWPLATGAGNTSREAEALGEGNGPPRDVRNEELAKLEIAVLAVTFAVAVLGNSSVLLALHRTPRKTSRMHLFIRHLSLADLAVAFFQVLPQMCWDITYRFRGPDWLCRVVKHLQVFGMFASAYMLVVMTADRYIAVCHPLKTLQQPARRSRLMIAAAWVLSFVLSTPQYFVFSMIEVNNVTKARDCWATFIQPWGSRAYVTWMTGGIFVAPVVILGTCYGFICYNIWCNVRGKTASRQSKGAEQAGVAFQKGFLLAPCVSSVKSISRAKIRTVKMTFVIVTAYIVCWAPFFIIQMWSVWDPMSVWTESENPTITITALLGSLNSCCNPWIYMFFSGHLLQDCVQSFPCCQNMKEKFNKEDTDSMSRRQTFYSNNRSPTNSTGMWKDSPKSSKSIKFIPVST

Vasopressin V1a receptor = Vasopressin V1a receptor (Homo sapiens, UniProt P37288); assay: Agonist activity at recombinant human vasopressin V1a receptor expressed in HEK293 cells by luciferase reporter gene assay; format: functional, cell-based; settings: read-out: EC50
Vasopressin V1a receptor, sequence (P37288 whole entry): as the sequence (P37288 whole entry, looked up) above

Vasopressin V1b receptor = target: T1, Vasopressin V1b receptor (Homo sapiens, UniProt P47901); assay: Agonist activity at recombinant human vasopressin V1b receptor expressed in Flp-In-293 cells by luciferase reporter gene assay; format: functional, cell-based; settings: read-out: EC50
T1 sequence (P47901 whole entry): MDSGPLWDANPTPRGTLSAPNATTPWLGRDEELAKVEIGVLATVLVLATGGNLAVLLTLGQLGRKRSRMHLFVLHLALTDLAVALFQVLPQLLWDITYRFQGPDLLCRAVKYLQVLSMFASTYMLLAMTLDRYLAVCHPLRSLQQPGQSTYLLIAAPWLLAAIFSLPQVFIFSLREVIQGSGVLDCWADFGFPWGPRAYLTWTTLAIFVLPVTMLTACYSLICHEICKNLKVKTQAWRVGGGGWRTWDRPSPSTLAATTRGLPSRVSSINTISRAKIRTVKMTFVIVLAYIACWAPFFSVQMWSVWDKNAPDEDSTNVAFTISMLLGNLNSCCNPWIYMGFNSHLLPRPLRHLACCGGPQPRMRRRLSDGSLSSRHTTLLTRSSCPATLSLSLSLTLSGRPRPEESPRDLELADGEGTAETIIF
Outline: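 Reporter gene assays in HEK293 cells transiently cotransfected with V1a (human or rat) or human V2 receptor vector plus NFAT-luciferase (V1a) or CRE-luciferase (V2) reporter; V1b in Flp-In-293 stably expressing receptor, OT in CHO-K1 stably expressing receptor, both transiently transfected with NFAT-luciferase. Two days post-transfection, peptides added for 5 h at 37 °C, lysis with luciferin, luminescence read.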

Vasopressin V2 receptor [2] = target: T2, Vasopressin V2 receptor (Homo sapiens, UniProt P30518); assay: Agonist activity at recombinant human vasopressin V2 receptor expressed in HEK293 cells by luciferase reporter gene assay; format: functional, cell-based; settings: for pEC50: read-out: EC50; for EC50: read-out: pEC50 (converted)
T2 sequence (P30518 whole entry): as the sequence (P30518 whole entry, looked up) above

Oxytocin receptor = target: T3, Oxytocin receptor (Homo sapiens, UniProt P30559); assay: Agonist activity at human OT receptor expressed in CHO-K1 cells by luciferase reporter gene assay; format: functional, cell-based; settings: for pEC50: read-out: EC50; for EC50: read-out: pEC50 (converted)
T3 sequence (P30559 whole entry): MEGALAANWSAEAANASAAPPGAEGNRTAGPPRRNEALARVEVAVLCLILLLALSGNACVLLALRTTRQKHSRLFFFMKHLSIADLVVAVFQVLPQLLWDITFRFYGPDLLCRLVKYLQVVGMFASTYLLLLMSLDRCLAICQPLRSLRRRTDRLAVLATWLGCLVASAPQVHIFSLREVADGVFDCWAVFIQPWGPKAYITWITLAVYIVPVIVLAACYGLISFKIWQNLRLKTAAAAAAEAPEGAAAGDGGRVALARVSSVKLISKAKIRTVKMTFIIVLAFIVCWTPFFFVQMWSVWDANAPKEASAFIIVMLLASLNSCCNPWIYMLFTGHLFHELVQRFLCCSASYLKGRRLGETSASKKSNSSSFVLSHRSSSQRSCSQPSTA

Homo sapiens [3] = species on record: Homo sapiens; assay: Selectivity ratio of EC50 for human vasopressin V1b receptor to EC50 for human vasopressin V1a receptor
Homo sapiens [4] = species on record: Homo sapiens; assay: Selectivity ratio of EC50 for human oxytocin receptor to EC50 for human vasopressin V1a receptor
[5] = target: T4, Oxytocin receptor (Homo sapiens) (UniProt P30559); assay: Partial agonist activity at human OT receptor expressed in CHO-K1 cells by luciferase reporter gene assay; format: functional, cell-based
T4 sequence (whole entry): T3 sequence (P30559 whole entry)
Outline: (§1)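 Same luciferase reporter systems (OT in stable CHO-K1, V1b in stable Flp-In-293, each with transient NFAT-luciferase; V1a in HEK293 with NFAT-luciferase, V2 in HEK293 with CRE-luciferase). Peptides added for 5 h at 37 °C two days post-transfection, luminescence read. Partial agonism means efficacy <70%.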

Vasopressin V2 receptor [6] = target: T2, Vasopressin V2 receptor; assay: Partial agonist activity at recombinant human vasopressin V2 receptor expressed in HEK293 cells by luciferase reporter gene assay; format: functional, cell-based; outline: as §1

Structure (SMILES) | Ratio EC50 [1] | pEC50 (Vasopressin V1a receptor) | pEC50 (Vasopressin V1b receptor) | pEC50 (Vasopressin V2 receptor [2]) | pEC50 (Oxytocin receptor) | Ratio EC50 (Homo sapiens [3]) | Ratio EC50 (Homo sapiens [4]) | Efficacy [5] [%] | EC50 (Oxytocin receptor) [nM] | pEC50 (Vasopressin V2 receptor [2]; hek293) | EC50 (Vasopressin V2 receptor [2]) [nM] | Efficacy (Vasopressin V2 receptor [6]) [%] | pEC50 (Oxytocin receptor; cho-k1)
CC[C@H](C)[C@@H]1NC(=O)[C@H](Cc2cccs2)NC(=O)[C@@H](N)CSSC[C@@H](C(=O)N2CCC[C@H]2C(=O)N[C@@H](CCN)C(=O)NCC(N)=O)NC(=O)[C@H](CC(N)=O)NC(=O)[C@H](CCC(N)=O)NC1=O (H-C[2Thi]IQNCP[Dab]G-NH2; disulfide 1-6) | 220 | 9.27 | 6.82 | 6.92 | 7.54 | 270 | 53 | < 70 |  |  |  |  | 
CC[C@H](C)[C@@H]1NC(=O)[C@H](CC2CCCC2)NC(=O)[C@@H](N)CSSC[C@@H](C(=O)N2CCC[C@H]2C(=O)N[C@@H](CCCN)C(=O)NCC(N)=O)NC(=O)[C@H](CC(N)=O)NC(=O)[C@H](CC(N)=O)NC1=O (H-C[Ala(cPent)]INNCP[Orn]G-NH2; disulfide 1-6) | > 1200 | 8.11 | 6.92 |  |  | 15 | > 1200 |  | > 10000 | < 5.00 | > 10000 |  | < 5.00
CC[C@H](C)[C@@H]1NC(=O)[C@H](CC2CCCCC2)NC(=O)[C@@H](N)CSSC[C@@H](C(=O)N2CCC[C@H]2C(=O)N[C@@H](CCN)C(=O)NCC(N)=O)NC(=O)[C@H](CC(N)=O)NC(=O)[C@H](CC(N)=O)NC1=O (H-C[Cha]INNCP[Dab]G-NH2; disulfide 1-6) | > 6200 | 8.80 | 7.74 |  |  | 11 | > 6200 |  | > 10000 | < 5.00 | > 10000 |  | < 5.00
CC[C@H](C)[C@@H]1NC(=O)[C@H](CC2CCCCC2)NC(=O)[C@@H](N)CSSC[C@@H](C(=O)N2CCC[C@H]2C(=O)N[C@@H](CCCN)C(=O)NCC(N)=O)NC(=O)[C@H](CC(N)=O)NC(=O)[C@H](CC(N)=O)NC1=O (H-C[Cha]INNCP[Orn]G-NH2; disulfide 1-6) | > 3100 | 8.49 | 6.85 |  |  | 43 | > 3100 |  | > 10000 | < 5.00 | > 10000 |  | < 5.00

The remaining compounds from weak to strong by pEC50 (Vasopressin V1a receptor), led by results:

Ratio EC50 [1] | pEC50 (Vasopressin V1a receptor) | pEC50 (Vasopressin V1b receptor) | pEC50 (Vasopressin V2 receptor [2]) | pEC50 (Oxytocin receptor) | Ratio EC50 (Homo sapiens [3]) | Ratio EC50 (Homo sapiens [4]) | Efficacy [5] [%] | EC50 (Oxytocin receptor) [nM] | pEC50 (Vasopressin V2 receptor [2]; hek293) | EC50 (Vasopressin V2 receptor [2]) [nM] | Efficacy (Vasopressin V2 receptor [6]) [%] | pEC50 (Oxytocin receptor; cho-k1) | Structure (SMILES)
130 | 7.72 | 6.37 | 5.60 | 5.92 | 22 | 63 | < 70 |  |  |  | < 70 |  | CC[C@H](C)[C@@H]1NC(=O)[C@H](Cc2cscn2)NC(=O)[C@@H](N)CSSC[C@@H](C(=O)N2CCC[C@H]2C(=O)N[C@@H](CCN)C(=O)NCC(N)=O)NC(=O)[C@H](CC(N)=O)NC(=O)[C@H](CCC(N)=O)NC1=O (H-C[Ala(4-thiazolyl)]IQNCP[Dab]G-NH2; disulfide 1-6)
> 710 | 7.85 | 6.34 |  | 6.11 | 32 | 55 | < 70 |  | < 5.00 | > 10000 |  |  | CC[C@H](C)[C@@H]1NC(=O)[C@H](Cc2ccco2)NC(=O)[C@@H](N)CSSC[C@@H](C(=O)N2CCC[C@H]2C(=O)N[C@@H](CCN)C(=O)NCC(N)=O)NC(=O)[C@H](CC(N)=O)NC(=O)[C@H](CC(N)=O)NC1=O (H-C[Ala(2-furyl)]INNCP[Dab]G-NH2; disulfide 1-6)
400 | 9.03 | 7.19 | 6.42 | 6.74 | 68 | 190 | < 70 | > 10000 |  |  |  |  | CC[C@H](C)[C@@H]1NC(=O)C2(CCC2)NC(=O)[C@@H](N)CSSC[C@@H](C(=O)N2CCC[C@H]2C(=O)N[C@@H](CCN)C(=O)NCC(N)=O)NC(=O)[C@H](CC(N)=O)NC(=O)[C@H](CCC(N)=O)NC1=O (H-C[Ac4c]IQNCP[Dab]G-NH2; disulfide 1-6)

From ChEMBL document CHEMBL1817572, “New, potent, selective, and short-acting peptidic V1a receptor agonists” (J Med Chem, 2011)
